# Screening data from PubChem BioAssay.
# rRNA inh HTS – inhibitors of bacterial rRNA selective over humanized ribosomes. E. coli WT GFP vs humanized-ribosome RFP mutants, fluorescence, 24 h; hits give low values; DMSO median 0, no signal -100. GFP signal change (wild-type ribosome), % (no concentration beside the values). 350,000 compounds, 1.6% hits;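 active means significant combined selectivity score with lowered wild-type GFP, culture density cut under 30%, mutant RFP and density less affected; inactive means any of these conditions unmet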
# Cneo AK release – causes C. neoformans cell lysis | AID 651654 | 360,000 compounds, 0.2% hits | adenylate kinase release luminescence, 4 h; normalised: neutral wells 0, clomiphene wells 100 | lysis activity, % at 15 µM;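 active means mean lysis activity across replicates of at least 80%, whatever share of replicates individually reach that level; inactive means mean lysis activity below 80%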
#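 Material: C. neoformans cells | Amount: Yeast cell density of 5 × 10^6 cells/mL | Medium: Fresh YPD growth medium | Dosing: Single dose | Times: Static 4 h at 37 °C with compound, 1 h detection | Detection: AK luminescence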
# Yeast superoxide – yeast age-related superoxide inhibition as caloric restriction mimetic; S. cerevisiae aged cells, superoxide DHE fluorescence; hits give low values; superoxide response (% of plate mean), % at 10 µM; 330,000 compounds, 0.18% hits; AID 2690;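 active means superoxide response under a set limit, about three screen SD below normal, cut at about 65% in these data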;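 further: yeast aged for seven days with compound at 30 °C before DHE staining; 100% = average MFI of all compound-treated wells on the plate with controls excluded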
# PglD DTNB – inhibitors of Campylobacter jejuni PglD acetyltransferase | purified PglD enzyme, DTNB colorimetric CoA detection | inhibition, % at 12.5 µM | 360,000 compounds, 0.098% hits; in the data active means inhibition above about 16%, passing the limit was not always enough
# Mot1-301 SUMO – SUMOylation pathway inhibition by Mot1-301 growth rescue. 320,000 compounds, 1% hits. S. cerevisiae Mot1-301 growth rescue, ATP luminescence, 38.5C; percent above DMSO median, 100 means doubled. growth rescue, % at 18.8 µM;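 active means every valid replicate shows activation above 250% relative to neutral control wells; inactive means the rest, any valid replicate at or below 250%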;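 further: OY570 slx delta 5 strain wells were the positive control but not used for scaling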
# The depositor's hits bear a star; nt = no result shown. This is a sample that favours compounds with a hit; in the whole collection about 2.2% have one here.
SMILES,rRNA inh HTS,Cneo AK release,Yeast superoxide,PglD DTNB,Mot1-301 SUMO
O=C(N/N=C/c1c[nH]c2ccccc12)c1cc(-c2ccccc2)n[nH]1,-34.4*,-0.7,109.6,-4.9,-0.9
Cc1nc(-c2ccccn2)nc(SCC(=O)N2CCOCC2)c1Cl,nt,-0.2,116.5,-0.2,6.6
COc1ccc([C@@H]2C/C=C\C[C@@H](c3ccccc3)NC(=O)CCC(=O)N2)c(OC)c1,-1.5,nt,nt,nt,nt
CC(C)NC(=O)N(C)C[C@@H]1Oc2ccccc2CC(=O)N(C)C[C@H]1C,1.6,nt,nt,nt,nt
COC(=O)[C@@]1(Cc2ccccc2)[C@H]2C(=O)N(C)C(=O)[C@H]2[C@H]2CN=C(SCc3ccccc3)N21,-16.4*,-4.3,103.5,6.4,nt
COc1cccc(C(=O)Nc2ccc3nc4n(c(=O)c3c2)CCCC4)c1,-3.9,0.6,105.6,2.6,4.7
CNC[C@@H]1Oc2c(N)cccc2C(=O)N(C)C[C@@H]1C,1.4,nt,nt,nt,nt
Cc1noc(C)c1S(=O)(=O)Nc1ccc2c(c1)C(=O)N([C@H](C)CO)C[C@H](C)[C@@H](CN(C)C(=O)NC1CCCCC1)OCCCC[C@H](C)O2,1.0,0.7,nt,1.3,nt
CC1(C(=O)NS(=O)(=O)c2ccc3c(c2)CCO3)CCN1C(=O)c1ccccc1CCc1ccccc1 (stereo not given),-20.2*,-0.2,nt,2.4,nt
Cn1c(=O)c(-c2cc(=O)[nH][nH]2)c(O)c2ccccc21,-34.1*,nt,90.8,nt,165.9
CCS(=O)c1scc(-c2ccc(Cl)cc2)c1C#N (stereo not given),-31.7*,nt,104.2,nt,21.2
COc1ccccc1N(C)S(=O)(=O)c1ccc(C(=O)Nc2cccc(Br)c2)cc1,-33.8*,0.2,124.1,-6.8,-5.4
CNC(=O)NC(=O)C(C)OC(=O)c1ccc(Cl)c(S(=O)(=O)Nc2ccc(F)cc2)c1 (stereo not given),-26.4*,-2.9,103.0,-2.6,2.4
CC1(OC(=O)CCc2ccccc2)C(=O)C=C2C=C(c3ccc(C#N)cc3)N(c3ccccc3)C=C2C1=O (stereo not given),-23.5,6.8,97.9,1.6,10.8
COc1ccccc1/C=C/C=N/NC(=O)c1cc(-c2ccc(C)o2)[nH]n1,-23.1,nt,102.4,nt,307.9*
O=C(Cc1ccccn1)NCC[C@@H]1CC[C@H](NC(=O)Nc2ccc(Cl)cc2)[C@H](CO)O1,-3.3,0.3,nt,11.8,nt
BrC(=C\c1ccccc1)/C=N/Nc1nc(N2CCOCC2)nc(N2CCOCC2)n1,-20.5,nt,95.1,nt,-24.9
COc1cccc(NC(=O)N[C@H]2CC[C@@H](CC(=O)Nc3ccc(-c4ccccc4)cc3)O[C@@H]2CO)c1,-49.7,0.3,nt,-0.7,nt
O=C(CN1C(=O)NC2(CCCc3ccccc32)C1=O)c1ccccc1F (stereo not given),-34.8*,1.9,135.1,-8.4,-2.3
CN(C)S(=O)(=O)c1cccc(C(=O)Nc2ccccc2)c1,11.6,nt,105.6,nt,-26.5
CC1(C)CC(N2CCCC2)=CC(=[N+]2CCCCCC2)C1,-20.6*,nt,144.7,nt,0.5
C[C@@H]1CN([C@H](C)CO)C(=O)c2cc(NC(=O)Nc3ccccc3)ccc2O[C@H]1CN(C)Cc1ccccc1,5.5,-4.6,nt,-0.5,nt
CCN(CC)S(=O)(=O)c1cc(NC(=O)C(C)N2CCN(c3ccccn3)CC2)ccc1C (stereo not given),-19.8*,-2.2,100.2,4.4,6.8
CCc1cc2c3c([nH]c2cc1S(=O)(=O)N1CCC2(CC1)OCCO2)CCCC3=O,-26.1*,6.9,89.3,-4.2,17.8
COc1ccc(CC(=O)OC(C)C(=O)c2ccc(C)cc2)cc1 (stereo not given),-30.2*,-0.1,105.7,-1.4,-4.8
SMILES,rRNA inh HTS,Cneo AK release,Yeast superoxide,PglD DTNB,Mot1-301 SUMO
COc1cccc(NC(=O)CSc2nc3c(sc4ccccc43)c(=O)n2CCCN2CCCC2)c1,-1.4,-0.4,109.9,5.1,12.0
Cc1ccc(S(=O)(=O)N(C)C[C@H]2OCCCC[C@@H](C)Oc3ccc(NS(=O)(=O)c4cn(C)cn4)cc3C(=O)N([C@@H](C)CO)C[C@@H]2C)cc1,3.1,-1.0,nt,0.3,nt
Cc1nnc(SCC(=O)NC2CCCCC2)n1-c1ccccc1,11.0,1.1,nt,nt,nt
Cc1cccc(N2CCc3c2nc2ccc(Br)cc2c3N)c1,-49.3*,7.8,102.8,-7.1,48.1
C[C@H](CO)N1C[C@H](C)[C@H](CN(C)C(=O)Nc2cccc3ccccc23)Oc2ccc(NC(=O)Cc3ccccc3)cc2CC1=O,2.3,101.9*,nt,2.7,nt
Cc1ccccc1CSCc1nc2ccccc2[nH]1,-22.2*,nt,98.1,nt,3.6
